Source: ChEMBL document CHEMBL3351648, “Synthesis and pharmacological evaluation of 6-aminonicotinic acid analogues as novel GABA(A) receptor agonists” (Eur J Med Chem, 2014)
Calls of active or inactive are those of the source. The rule behind the calls is not given here.

Columns and labels:
[1] = molecular target: T1, Gamma-aminobutyric acid receptor subunit rho-1 (Homo sapiens, UniProt P24046); test: Agonist activity at human GABAA rho1 expressed in tsA-201cells by FLIPR membrane potential blue assay relative to GABA
T1 sequence (P24046 whole entry): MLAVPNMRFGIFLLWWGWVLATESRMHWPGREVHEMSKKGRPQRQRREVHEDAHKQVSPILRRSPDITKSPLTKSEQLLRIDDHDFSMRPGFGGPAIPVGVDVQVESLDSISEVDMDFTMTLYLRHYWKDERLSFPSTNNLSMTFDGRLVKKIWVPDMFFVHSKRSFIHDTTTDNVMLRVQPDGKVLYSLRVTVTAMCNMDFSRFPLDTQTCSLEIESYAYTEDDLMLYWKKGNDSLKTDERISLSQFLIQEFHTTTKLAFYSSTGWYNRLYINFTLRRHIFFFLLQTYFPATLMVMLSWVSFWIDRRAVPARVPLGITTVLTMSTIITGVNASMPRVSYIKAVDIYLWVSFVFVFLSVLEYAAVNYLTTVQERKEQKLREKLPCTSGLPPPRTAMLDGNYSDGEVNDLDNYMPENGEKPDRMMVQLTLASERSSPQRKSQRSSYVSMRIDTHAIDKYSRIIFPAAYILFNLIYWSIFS

tsA-201 = test: Agonist activity at human GABAAalpha5beta2gamma2S receptor expressed in tsA-201cells by FLIPR membrane potential blue assay relative to GABA
[2] = molecular target: T2, GABA-A receptor; alpha-1/beta-2/gamma-2 (Homo sapiens, UniProt P14867+P18507+P47870); test: (§1) Agonist activity at human GABAAalpha1beta2gamma2S receptor expressed in tsA-201cells by FLIPR membrane potential blue assay
T2 sequence (P14867 whole entry): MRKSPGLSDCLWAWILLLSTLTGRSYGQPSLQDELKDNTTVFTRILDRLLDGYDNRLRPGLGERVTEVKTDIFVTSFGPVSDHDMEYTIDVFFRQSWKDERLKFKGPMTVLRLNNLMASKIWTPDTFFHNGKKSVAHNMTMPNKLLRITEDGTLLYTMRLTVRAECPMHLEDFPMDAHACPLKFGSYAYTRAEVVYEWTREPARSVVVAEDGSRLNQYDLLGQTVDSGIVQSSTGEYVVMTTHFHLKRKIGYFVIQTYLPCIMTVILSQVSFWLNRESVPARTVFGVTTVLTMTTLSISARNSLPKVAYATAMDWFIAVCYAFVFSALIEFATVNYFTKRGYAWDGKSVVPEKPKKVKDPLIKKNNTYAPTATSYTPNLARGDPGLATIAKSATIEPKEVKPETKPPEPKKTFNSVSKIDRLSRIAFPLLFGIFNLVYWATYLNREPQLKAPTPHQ
T2 sequence (P47870 whole entry): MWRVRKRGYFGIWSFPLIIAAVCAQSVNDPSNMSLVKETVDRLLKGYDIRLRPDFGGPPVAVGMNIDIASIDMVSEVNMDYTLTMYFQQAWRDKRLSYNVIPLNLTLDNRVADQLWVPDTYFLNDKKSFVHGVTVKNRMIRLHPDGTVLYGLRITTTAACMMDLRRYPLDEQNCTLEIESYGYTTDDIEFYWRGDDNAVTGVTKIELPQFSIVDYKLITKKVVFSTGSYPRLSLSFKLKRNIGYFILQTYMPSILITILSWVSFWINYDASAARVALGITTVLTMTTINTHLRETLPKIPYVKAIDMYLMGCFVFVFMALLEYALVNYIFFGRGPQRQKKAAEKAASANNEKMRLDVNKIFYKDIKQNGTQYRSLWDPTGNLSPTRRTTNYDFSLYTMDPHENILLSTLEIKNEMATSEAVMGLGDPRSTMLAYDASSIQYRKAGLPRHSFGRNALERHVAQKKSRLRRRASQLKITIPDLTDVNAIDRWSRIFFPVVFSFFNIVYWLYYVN
T2 sequence (P18507 whole entry): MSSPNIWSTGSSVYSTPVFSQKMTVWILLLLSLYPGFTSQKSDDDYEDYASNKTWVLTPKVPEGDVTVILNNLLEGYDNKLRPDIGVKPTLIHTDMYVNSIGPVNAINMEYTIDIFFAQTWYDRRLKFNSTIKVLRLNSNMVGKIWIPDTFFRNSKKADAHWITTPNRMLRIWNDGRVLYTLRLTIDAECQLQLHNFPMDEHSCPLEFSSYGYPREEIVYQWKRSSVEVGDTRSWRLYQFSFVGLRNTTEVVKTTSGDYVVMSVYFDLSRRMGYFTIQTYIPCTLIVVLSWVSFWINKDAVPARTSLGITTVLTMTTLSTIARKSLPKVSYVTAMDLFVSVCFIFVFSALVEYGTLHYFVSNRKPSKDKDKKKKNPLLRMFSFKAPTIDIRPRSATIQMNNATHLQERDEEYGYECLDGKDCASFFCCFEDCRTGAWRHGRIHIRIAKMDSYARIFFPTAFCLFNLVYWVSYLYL
In short: (§2)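 tsA201 cells (8×10^5 per 6 cm dish) were transfected with α1, α2, α3 or α5 plus β2 and γ2S cDNAs (1:1:3), or with ρ1 alone. Next day cells were replated into poly-D-lysine 96-well plates. After 16–24 h they were washed with Krebs buffer pH 7.4, given membrane-potential dye, held 30 min at 37 °C, and read at 560 nm emission. Concentration-response curves used ΔFU before versus after agonist; duplicates were run ≥3 times.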

[3] = molecular target: T3, GABA A receptor alpha-2/beta-2/gamma-2 (Homo sapiens, UniProt P18507+P47869+P47870); test: Agonist activity at human GABAAalpha2beta2gamma2S receptor expressed in tsA-201cells by FLIPR membrane potential blue assay; in short: as §2
T3 sequence (P47870 whole entry): T2 sequence (P47870 whole entry)
T3 sequence (P18507 whole entry): T2 sequence (P18507 whole entry)
T3 sequence (P47869 whole entry): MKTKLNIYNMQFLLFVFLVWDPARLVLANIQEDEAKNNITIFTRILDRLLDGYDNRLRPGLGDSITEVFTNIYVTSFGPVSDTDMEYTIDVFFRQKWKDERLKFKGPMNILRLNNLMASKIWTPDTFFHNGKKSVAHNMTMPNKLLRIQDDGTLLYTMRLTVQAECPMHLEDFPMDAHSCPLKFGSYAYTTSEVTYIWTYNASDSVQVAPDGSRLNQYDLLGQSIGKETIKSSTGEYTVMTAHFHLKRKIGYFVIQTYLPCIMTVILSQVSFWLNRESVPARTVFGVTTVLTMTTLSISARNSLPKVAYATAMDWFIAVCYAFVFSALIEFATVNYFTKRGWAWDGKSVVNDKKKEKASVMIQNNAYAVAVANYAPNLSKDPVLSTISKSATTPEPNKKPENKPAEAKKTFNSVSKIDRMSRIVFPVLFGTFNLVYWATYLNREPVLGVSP

[4] = Agonist activity at human GABAAalpha5beta2gamma2S receptor expressed in tsA-201cells by FLIPR membrane potential blue assay; format: cell membranes
[5] = molecular target: GABA A receptor alpha-2/beta-2/gamma-2 (Homo sapiens) (UniProt P47870+P18507+P47869); test: Agonist activity at human GABAAalpha2beta2gamma2S receptor expressed in tsA-201cells by FLIPR membrane potential blue assay relative to GABA
[6] = molecular target: T4, GABA A receptor alpha-3/beta-2/gamma-2 (Homo sapiens, UniProt P18507+P34903+P47870); test: Agonist activity at human GABAAalpha3beta2gamma2S receptor expressed in tsA-201cells by FLIPR membrane potential blue assay; in short: as §2
T4 sequence (P47870 whole entry): T2 sequence (P47870 whole entry)
T4 sequence (P18507 whole entry): T2 sequence (P18507 whole entry)
T4 sequence (P34903 whole entry): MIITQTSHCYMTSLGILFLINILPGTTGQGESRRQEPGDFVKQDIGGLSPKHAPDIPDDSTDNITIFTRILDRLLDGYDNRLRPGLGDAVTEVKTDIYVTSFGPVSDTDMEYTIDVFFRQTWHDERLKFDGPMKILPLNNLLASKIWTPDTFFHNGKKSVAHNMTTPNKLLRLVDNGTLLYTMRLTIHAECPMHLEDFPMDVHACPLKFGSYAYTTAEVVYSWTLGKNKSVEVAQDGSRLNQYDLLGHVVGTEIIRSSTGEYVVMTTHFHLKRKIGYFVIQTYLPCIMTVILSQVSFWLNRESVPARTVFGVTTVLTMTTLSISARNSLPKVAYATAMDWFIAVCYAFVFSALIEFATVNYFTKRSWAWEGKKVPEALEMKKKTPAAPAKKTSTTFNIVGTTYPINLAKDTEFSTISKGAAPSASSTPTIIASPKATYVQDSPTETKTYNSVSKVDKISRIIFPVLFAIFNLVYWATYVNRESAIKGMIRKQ

[7] = molecular target: GABA-A receptor; anion channel; test: Displacement of [3H]muscimol from GABAA receptor in SPRD rat brain synaptic membranes by scintillation counting method; format: cell membranes
In short: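 Rat synaptic membranes were thawed, homogenized in ice-cold 50 mM Tris-HCl pH 7.4, and spun at 48,000g for 10 min at 4 °C, with the wash repeated four times. Incubation was with 5 nM [3H]muscimol (final) and varying test concentrations for 60 min at 0 °C, then GF/C filtration and scintillation counting.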

[8] = molecular target: T1, Gamma-aminobutyric acid receptor subunit rho-1; test: Agonist activity at human GABAA rho1 expressed in tsA-201cells by FLIPR membrane potential blue assay; in short: as §2
[9] = molecular target: GABA A receptor alpha-3/beta-2/gamma-2 (Homo sapiens) (UniProt P47870+P18507+P34903); test: Agonist activity at human GABAAalpha3beta2gamma2S receptor expressed in tsA-201cells by FLIPR membrane potential blue assay relative to GABA
[10] = Dissociation constant, pKa of the compound by diode array detector method; format: physicochemical
In short: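 pKa was determined by titration in methanol cosolvent at 23–48%, with three titrations per compound. An in-line diode-array detector recorded UV-Vis spectra, and the titration was mapped against the spectra of the protonated and unprotonated species.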

[11] = molecular target: T5, GABA-A receptor; alpha-1/beta-2/gamma-2 (Homo sapiens, UniProt P14867+P47870+P18507); test: as §1; settings: tsa-201; in short: as §2
T5 sequence (P14867 whole entry): T2 sequence (P14867 whole entry)
T5 sequence (P47870 whole entry): T2 sequence (P47870 whole entry)
T5 sequence (P18507 whole entry): T2 sequence (P18507 whole entry)

[12] = molecular target: T1, Gamma-aminobutyric acid receptor subunit rho-1; test: Agonist activity at human GABAA rho1 expressed in tsA-201cells at 1 mM by FLIPR membrane potential blue assay; format: cell-based
In short: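 Transfected tsA201 cells (α1β2γ2S or ρ1) were loaded with membrane-potential dye in Krebs buffer pH 7.4 for 30 min at 37 °C. Compound was applied at a single 1 mM concentration. Response was read as fluorescence change at 560 nm emission before versus after addition, in duplicate on ≥3 occasions.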

O=C(O)C1=CCNCC1 [ISOGUVACINE]
Rmax [1]: 85% | Rmax (tsA-201): 101% | EC50 ([2]; read-out: EC50): 11 µM | EC50 [3]: 4.5 µM | EC50 [4]: 0.78 µM | pEC50 [4]: 6.1 | Rmax [5]: 95% | EC50 [6]: 5.6 µM | Ki [7]: 0.055 µM | EC50 ([8]; read-out: EC50): 39 µM | Rmax [9]: 91%

Nc1ccc(C(=O)O)cn1
EC50 ([2]; read-out: EC50): > 300 µM | EC50 ([2]; read-out: pEC50 (converted)): > 316 µM | Ki [7]: 4.4 µM | pKi [7]: 5.39 | EC50 ([8]; tsa-201): Active | pKa [10]: 6.2

NC1=NCC(C(=O)O)CC1 (stereo not drawn)
Rmax [1]: 64% | Rmax (tsA-201): 100% | EC50 ([2]; read-out: EC50): 2.6 µM | EC50 [3]: 0.82 µM | EC50 [4]: 0.092 µM | pEC50 [4]: 7.04 | Rmax [5]: 101% | EC50 [6]: 1.1 µM | Ki [7]: 0.044 µM | EC50 ([8]; read-out: EC50): 2.3 µM | EC50 ([8]; read-out: pEC50 (converted)): 1.23 µM | pKa [10]: 12.4 | Rmax [9]: 93%

CCc1cc(C(=O)O)cnc1N
Ki [7]: > 100 µM

Nc1cc(CC(=O)O)ccn1
Ki [7]: 73 µM

Nc1ccc(CC(=O)O)cn1
Ki [7]: 90 µM

Cc1cc(N)ncc1C(=O)O
EC50 ([2]; read-out: EC50): > 1000 µM | pEC50 [11]: < 3 | Activity [12]: Active | Ki [7]: 3.6 µM | EC50 ([8]; tsa-201): Active

Nc1ccc(C(=O)O)c(-c2ccccc2)n1
Ki [7]: > 100 µM

Cc1nc(N)ccc1C(=O)O
EC50 [11]: Active | Ki [7]: 1.4 µM | EC50 ([8]; tsa-201): Active

CCCCc1cc(N)ncc1C(=O)O
EC50 ([2]; read-out: EC50): > 1000 µM | pEC50 [11]: < 3 | Ki [7]: 24 µM | EC50 ([8]; read-out: EC50): > 1000 µM | pEC50 ([8]; tsa-201): < 3

Cc1cc(C(=O)O)cnc1N
Ki [7]: > 100 µM

Nc1ncc(C(=O)O)cn1
Ki [7]: > 100 µM | pKa [10]: 1.9

CNC1=NCC(C(=O)O)CC1 (stereo not drawn)
EC50 ([2]; read-out: EC50): > 1000 µM | pEC50 [11]: < 3 | Ki [7]: 49 µM | pKi [7]: 4.32

Nc1ccc(C(=O)O)c(Cl)n1
Ki [7]: > 100 µM

O=C(O)c1cncnc1
Ki [7]: > 100 µM | pKa [10]: 1.4

Nc1cc(C(=O)O)ccn1
Ki [7]: 19 µM
